Calls of active or inactive are those of the source. The rule behind the calls is not given here.
Columns and labels:
Neutrophil collagenase = Neutrophil collagenase (Homo sapiens, UniProt P22894); test: Inhibition of MMP8
In short: (§1)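 Human recombinant enzymes in Tris 50 mM pH 7.5, NaCl 150 mM, CaCl2 10 mM, Brij 35 0.05%, DMSO 1%. Final enzyme: MMP-1 2.0 nM, MMP-2 2.9, MMP-3 5, MMP-8 1.5, MMP-9 2.7, MMP-14 cd 1, MMP-16 cd 15, TACE 7.5 nM. Pro-MMP-1/-2/-8 activated with APMA 2 mM, pro-MMP-9 with APMA 1 mM, each 1 h at 37 °C. Pro-MMP-3 activated with trypsin 5 µg/mL for 30 min at 37 °C, then soybean trypsin inhibitor.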

Collagenase 3 [1] = target: T1, Collagenase 3 (Homo sapiens, UniProt P45452); test: Inhibition of MMP13
Interstitial collagenase [2] = target: T2, Interstitial collagenase (Homo sapiens, UniProt P03956); test: Inhibition of MMP1; in short: as §1
T2 sequence (P03956 whole entry): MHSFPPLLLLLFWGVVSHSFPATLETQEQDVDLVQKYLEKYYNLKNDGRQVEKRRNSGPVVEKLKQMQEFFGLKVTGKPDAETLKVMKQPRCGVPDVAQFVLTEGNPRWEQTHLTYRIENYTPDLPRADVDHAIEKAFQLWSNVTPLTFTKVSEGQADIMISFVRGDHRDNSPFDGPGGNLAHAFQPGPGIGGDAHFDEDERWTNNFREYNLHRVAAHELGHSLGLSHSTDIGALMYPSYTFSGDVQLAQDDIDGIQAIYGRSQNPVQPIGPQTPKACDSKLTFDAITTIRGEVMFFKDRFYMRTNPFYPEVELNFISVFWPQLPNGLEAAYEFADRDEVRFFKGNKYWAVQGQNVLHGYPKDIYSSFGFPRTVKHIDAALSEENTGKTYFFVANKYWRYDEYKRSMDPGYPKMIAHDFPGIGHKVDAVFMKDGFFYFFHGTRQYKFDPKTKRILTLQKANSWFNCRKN

[3] = target: 72 kDa type IV collagenase (Homo sapiens, UniProt P08253); test: Inhibition of MMP2; in short: as §1
[4] = target: Matrix metalloproteinase-9 (Homo sapiens, UniProt P14780); test: Inhibition of MMP9; in short: as §1
[5] = target: Matrix metalloproteinase-14 (Homo sapiens, UniProt P50281); test: Inhibition of human recombinant MMP14; in short: as §1
Stromelysin-1 = Stromelysin-1 (Homo sapiens, UniProt P08254); test: Inhibition of MMP3; in short: as §1
[6] = target: Disintegrin and metalloproteinase domain-containing protein 17 (Homo sapiens, UniProt P78536); test: Inhibition of TACE; in short: as §1
[7] = target: Matrix metalloproteinase-16 (Homo sapiens, UniProt P51512); test: Inhibition of human recombinant MMP16; in short: as §1
Interstitial collagenase [8] = target: T2, Interstitial collagenase; test: Inhibition of MMP1-mediated collagen degradation by SDS-PAGE
In short: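 Full-length MMP-1 (0.5 nM) preincubated with inhibitor (0–10 µM) for 2 h at 25 °C in Tris-HCl 50 mM pH 7.5, NaCl 150 mM, CaCl2 5 mM, Brij-35 0.05%, NaN3 0.02%. Guinea-pig skin acid-soluble collagen (final 1.35 mg/mL) added, 16 h at 25 °C, stopped with EDTA. Full-length and 3/4-fragment α2 chains quantified by densitometry after 7.5% SDS-PAGE with Coomassie stain; IC50 derived.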

Collagenase 3 [9] = target: T1, Collagenase 3; test: Inhibition of MMP13-mediated collagen degradation by SDS-PAGE
Sus scrofa [10] = species: Sus scrofa; test: Inhibition of MMP13-mediated collagen degradation in long term IL-1-alpha-stimulated pig articular cartilage explant culture assessed as hydroxyproline release
In short: (§2)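 Porcine metacarpophalangeal cartilage explants from 3–9-month pigs were rested 24 h with serum, then 3 days serum-free. They were stimulated with IL-1α 10 ng/mL plus inhibitor at 0.1, 1 or 10 µM in serum-free DMEM, with medium changed every 3–4 days. Hydroxyproline was measured in the medium after 6 N HCl hydrolysis, using chloramine T/DMBA and absorbance at 560 nm against a standard curve. Cumulative release was corrected for unstimulated background.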

Sus scrofa [11] = species: Sus scrofa; test: Inhibition of MMP13-mediated collagen degradation in long term IL-1-alpha-stimulated pig articular cartilage explant culture assessed as hydroxyproline release at 1 uM; in short: as §2
Sus scrofa [12] = species: Sus scrofa; test: Inhibition of MMP13-mediated collagen degradation in long term IL-1-alpha-stimulated pig articular cartilage explant culture assessed as hydroxyproline release at 10 uM; in short: as §2

Chain of Matrix metalloproteinase-9 (P14780 whole entry): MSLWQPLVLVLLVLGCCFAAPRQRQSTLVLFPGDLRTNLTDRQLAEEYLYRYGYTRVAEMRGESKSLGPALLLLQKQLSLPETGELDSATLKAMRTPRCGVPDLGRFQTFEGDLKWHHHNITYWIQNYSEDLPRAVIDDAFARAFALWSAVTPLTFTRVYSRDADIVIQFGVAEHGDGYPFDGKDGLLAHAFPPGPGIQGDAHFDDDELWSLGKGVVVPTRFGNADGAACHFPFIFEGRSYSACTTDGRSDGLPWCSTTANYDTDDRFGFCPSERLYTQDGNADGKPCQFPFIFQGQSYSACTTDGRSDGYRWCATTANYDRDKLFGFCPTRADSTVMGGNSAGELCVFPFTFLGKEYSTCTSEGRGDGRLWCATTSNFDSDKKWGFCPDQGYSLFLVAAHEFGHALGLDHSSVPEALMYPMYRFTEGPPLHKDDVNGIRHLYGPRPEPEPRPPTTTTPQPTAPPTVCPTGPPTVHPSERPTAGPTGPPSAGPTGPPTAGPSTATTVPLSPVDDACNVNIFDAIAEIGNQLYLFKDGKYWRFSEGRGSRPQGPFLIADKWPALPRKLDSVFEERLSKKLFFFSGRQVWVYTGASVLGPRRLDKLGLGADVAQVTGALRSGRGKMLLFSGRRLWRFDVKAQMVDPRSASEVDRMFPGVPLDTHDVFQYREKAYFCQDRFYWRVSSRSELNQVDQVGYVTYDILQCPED
Chain of Neutrophil collagenase (P22894 whole entry): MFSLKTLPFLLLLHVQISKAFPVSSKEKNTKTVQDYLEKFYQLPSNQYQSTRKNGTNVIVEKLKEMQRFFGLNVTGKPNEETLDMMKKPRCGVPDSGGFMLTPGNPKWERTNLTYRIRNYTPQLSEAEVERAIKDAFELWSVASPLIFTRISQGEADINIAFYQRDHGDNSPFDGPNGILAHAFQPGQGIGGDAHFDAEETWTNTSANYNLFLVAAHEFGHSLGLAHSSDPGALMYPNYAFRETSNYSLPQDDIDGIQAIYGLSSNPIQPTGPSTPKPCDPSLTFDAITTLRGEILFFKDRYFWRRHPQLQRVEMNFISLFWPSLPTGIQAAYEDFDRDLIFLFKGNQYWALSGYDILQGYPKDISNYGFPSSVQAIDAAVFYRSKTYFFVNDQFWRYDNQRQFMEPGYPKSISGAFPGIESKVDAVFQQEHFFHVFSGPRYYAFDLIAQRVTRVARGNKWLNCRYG
Chain of Disintegrin and metalloproteinase domain-containing protein 17 (P78536 whole entry, the tested form may be a part): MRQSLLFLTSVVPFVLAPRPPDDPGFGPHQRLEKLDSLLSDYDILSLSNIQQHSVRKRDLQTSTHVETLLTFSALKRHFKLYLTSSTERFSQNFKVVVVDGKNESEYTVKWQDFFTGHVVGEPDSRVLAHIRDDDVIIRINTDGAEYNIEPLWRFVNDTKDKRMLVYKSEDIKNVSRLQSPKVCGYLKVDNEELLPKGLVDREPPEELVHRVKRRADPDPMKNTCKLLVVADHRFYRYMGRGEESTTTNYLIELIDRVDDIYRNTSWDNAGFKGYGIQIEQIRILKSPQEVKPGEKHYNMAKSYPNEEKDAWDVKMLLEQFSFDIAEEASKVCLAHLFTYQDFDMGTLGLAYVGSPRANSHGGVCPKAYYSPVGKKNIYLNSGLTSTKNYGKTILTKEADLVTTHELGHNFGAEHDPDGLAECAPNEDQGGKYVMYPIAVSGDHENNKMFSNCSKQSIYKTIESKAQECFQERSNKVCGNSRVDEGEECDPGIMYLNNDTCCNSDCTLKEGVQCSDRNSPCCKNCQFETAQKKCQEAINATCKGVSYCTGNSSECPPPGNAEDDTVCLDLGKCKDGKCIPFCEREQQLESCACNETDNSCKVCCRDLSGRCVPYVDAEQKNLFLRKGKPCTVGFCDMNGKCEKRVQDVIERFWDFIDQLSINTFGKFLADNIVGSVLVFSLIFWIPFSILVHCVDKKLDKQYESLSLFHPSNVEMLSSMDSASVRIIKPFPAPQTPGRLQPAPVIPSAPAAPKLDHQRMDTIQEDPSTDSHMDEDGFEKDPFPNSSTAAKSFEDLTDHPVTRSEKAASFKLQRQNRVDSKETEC
Chain of Matrix metalloproteinase-16 (P51512 whole entry): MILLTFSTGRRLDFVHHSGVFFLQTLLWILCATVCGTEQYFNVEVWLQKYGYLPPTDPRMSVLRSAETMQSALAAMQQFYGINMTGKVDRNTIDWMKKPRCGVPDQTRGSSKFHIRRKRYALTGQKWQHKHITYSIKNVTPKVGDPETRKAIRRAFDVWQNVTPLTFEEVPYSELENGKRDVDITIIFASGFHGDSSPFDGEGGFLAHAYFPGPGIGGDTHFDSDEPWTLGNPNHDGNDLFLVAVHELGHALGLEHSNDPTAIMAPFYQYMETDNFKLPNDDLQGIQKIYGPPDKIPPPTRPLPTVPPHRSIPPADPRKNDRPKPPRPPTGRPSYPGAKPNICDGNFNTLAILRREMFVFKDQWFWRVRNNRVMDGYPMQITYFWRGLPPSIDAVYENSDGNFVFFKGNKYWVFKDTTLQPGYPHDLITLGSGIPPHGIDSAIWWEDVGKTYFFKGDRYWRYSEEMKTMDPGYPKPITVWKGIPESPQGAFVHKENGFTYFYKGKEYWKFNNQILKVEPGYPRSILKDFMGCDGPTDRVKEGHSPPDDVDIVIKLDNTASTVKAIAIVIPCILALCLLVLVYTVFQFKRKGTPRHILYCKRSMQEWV
Chain of 72 kDa type IV collagenase (P08253 whole entry): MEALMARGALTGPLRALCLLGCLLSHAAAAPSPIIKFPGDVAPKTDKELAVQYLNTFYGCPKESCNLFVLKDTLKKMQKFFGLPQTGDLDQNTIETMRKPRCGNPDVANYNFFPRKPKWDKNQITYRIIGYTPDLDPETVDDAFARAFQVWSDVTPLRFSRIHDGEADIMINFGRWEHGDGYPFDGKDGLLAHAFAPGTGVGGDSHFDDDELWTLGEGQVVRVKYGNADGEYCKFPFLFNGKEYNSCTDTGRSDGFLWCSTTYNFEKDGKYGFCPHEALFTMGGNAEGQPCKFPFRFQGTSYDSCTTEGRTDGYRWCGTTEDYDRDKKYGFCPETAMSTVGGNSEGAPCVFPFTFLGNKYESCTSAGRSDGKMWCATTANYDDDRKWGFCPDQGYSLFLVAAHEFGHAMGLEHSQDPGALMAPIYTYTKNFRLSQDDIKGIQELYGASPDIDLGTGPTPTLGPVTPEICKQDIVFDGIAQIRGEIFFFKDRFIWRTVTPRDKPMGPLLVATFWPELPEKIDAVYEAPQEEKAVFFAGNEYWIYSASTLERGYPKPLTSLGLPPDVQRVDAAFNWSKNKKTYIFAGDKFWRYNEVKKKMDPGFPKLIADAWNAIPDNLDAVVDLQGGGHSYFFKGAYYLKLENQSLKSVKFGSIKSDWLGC
Chain of Stromelysin-1 (P08254 whole entry, the tested form may be a part): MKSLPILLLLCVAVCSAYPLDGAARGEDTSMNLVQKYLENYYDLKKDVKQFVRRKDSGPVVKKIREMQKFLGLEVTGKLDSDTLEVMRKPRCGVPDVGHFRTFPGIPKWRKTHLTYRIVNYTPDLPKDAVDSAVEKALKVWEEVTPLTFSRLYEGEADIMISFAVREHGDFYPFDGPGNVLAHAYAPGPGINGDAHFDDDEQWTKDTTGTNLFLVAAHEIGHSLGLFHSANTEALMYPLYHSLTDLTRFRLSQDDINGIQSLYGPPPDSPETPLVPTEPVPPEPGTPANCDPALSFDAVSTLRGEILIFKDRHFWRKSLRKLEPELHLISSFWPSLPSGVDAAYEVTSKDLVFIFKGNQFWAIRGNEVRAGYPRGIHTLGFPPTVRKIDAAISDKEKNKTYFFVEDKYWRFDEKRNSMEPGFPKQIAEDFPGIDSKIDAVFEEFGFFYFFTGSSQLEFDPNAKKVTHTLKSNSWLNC

| Structure (SMILES) | IC50 (Neutrophil collagenase) | IC50 (Collagenase 3 [1]) | IC50 (Interstitial collagenase [2]) | IC50 [3] | IC50 [4] | IC50 [5] | IC50 (Stromelysin-1) | IC50 [6] | IC50 [7] | Ki (Collagenase 3 [1]) | Ki [3] | IC50 (Interstitial collagenase [8]) | IC50 (Collagenase 3 [9]) | inhibition (Sus scrofa [10]) | inhibition (Sus scrofa [11]) | inhibition (Sus scrofa [12]) |
| --- | --- | --- | --- | --- | --- | --- | --- | --- | --- | --- | --- | --- | --- | --- | --- | --- |
| CC(C)ON(CC(=O)NO)S(=O)(=O)c1ccc(-c2ccc(F)cc2)s1 | 440 nM | 600 nM | 20000 nM | 310 nM | 3200 nM | 6500 nM | 9100 nM | – | – | – | – | – | – | – | – | – |
| CCc1ccc(-c2ccc(S(=O)(=O)N(CC(=O)NO)OC(C)C)s2)cc1 | 140 nM | 91 nM | > 10000 nM | 56 nM | 680 nM | 2400 nM | 4300 nM | – | – | – | – | – | – | – | – | – |
| CCCCc1ccc(C#Cc2ccc(S(=O)(=O)N(CC(=O)NO)OC(C)C)s2)cc1 | 7600 nM | 260 nM | 13000 nM | 360 nM | 4400 nM | 11000 nM | 4300 nM | – | – | – | – | – | – | – | – | – |
| CC(C)ON(CC(=O)NO)S(=O)(=O)c1ccc(/C=C/c2ccc(-c3ccccc3)cc2)cc1 | 3600 nM | 41 nM | 5600 nM | 74 nM | 2300 nM | 2800 nM | 710 nM | – | – | – | – | – | – | – | – | – |
| CC(C)ON(CC(=O)NO)S(=O)(=O)c1ccc(-c2ccc(OCc3ccc(Cl)cc3)cc2)cc1 | 1700 nM | 19 nM | 13000 nM | 40 nM | 1100 nM | 3400 nM | 1800 nM | 35000 nM | 15000 nM | 8.2 nM | 25 nM | – | – | – | – | – |
| COc1ccc(-c2ccc(S(=O)(=O)N(CC(=O)NO)OC(C)C)s2)cc1 | 110 nM | 25 nM | > 10000 nM | 17 nM | 250 nM | > 1000 nM | 1200 nM | – | – | – | – | – | – | – | – | – |
| CC(C)CN(CC(=O)NO)S(=O)(=O)c1ccc(-c2ccccc2)cc1 | 48 nM | 39 nM | 4800 nM | 12 nM | 34 nM | 530 nM | 920 nM | – | – | – | – | 4100 nM | 9.4 nM | – | – | – |
| CSc1ccc(-c2ccc(S(=O)(=O)N(CC(=O)NO)OC(C)C)cc2)cc1 | 37 nM | 7.2 nM | 3300 nM | 1.5 nM | 77 nM | 320 nM | 1300 nM | – | – | – | – | – | – | – | – | – |
| CC(C)ON([C@@H](C(=O)NO)C(C)C)S(=O)(=O)c1ccc(-c2ccc(OCc3ccc(Cl)cc3)cc2)cc1 | 63 nM | 3 nM | 48000 nM | 9.6 nM | 69 nM | 14000 nM | 180 nM | > 100000 nM | 5000 nM | 29 nM | 54 nM | 15000 nM | 1.4 nM | Dose-dependent effect | Active | – |
| CC(C)ON(CC(=O)NO)S(=O)(=O)c1ccc(Oc2ccccc2)cc1 | 66 nM | 63 nM | 59000 nM | 26 nM | 110 nM | 590 nM | 1200 nM | – | – | – | – | – | – | – | – | – |
| COc1ccc(-c2ccc(S(=O)(=O)N(CC(=O)NO)OC(C)C)cc2)cc1 | 65 nM | 10 nM | 13000 nM | 4.2 nM | 160 nM | 1000 nM | 1800 nM | – | – | 5.8 nM | 3.8 nM | – | – | – | – | – |
| CC(C)ON(CC(=O)NO)S(=O)(=O)c1ccc(-c2ccccc2)cc1 | 260 nM | 45 nM | 12000 nM | – | – | 2300 nM | 5900 nM | > 100000 nM | 900 nM | 20 nM | 13 nM | 2900 nM | 25 nM | Dose-dependent effect | – | Active |
| O=C(CNS(=O)(=O)c1ccc(-c2ccccc2)cc1)NO | 7 nM | 2.8 nM | 610 nM | 2 nM | 34 nM | 70 nM | 320 nM | – | – | – | – | 970 nM | 2.4 nM | – | – | – |
| CCCCOc1ccc(-c2ccc(S(=O)(=O)N(CC(=O)NO)OC(C)C)cc2)cc1 | 560 nM | 15 nM | 11000 nM | 5.5 nM | 44 nM | 5500 nM | 1600 nM | – | – | – | – | – | – | – | – | – |
